# Bioassay records: PubChem BioAssay, several laboratories
# Beta2AR agonist: beta2AR agonists driving receptor internalization, primary screen, cell-based, FAP fluorogen, flow cytometry. Am2.2-beta2AR cells. actives 0.43% (n = 340,000). AID 504454, 2011. response, % (no concentration beside the values);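 active = response above a set limit, near 3 SD of response in nonfluorescent compounds, cut at about 42% in these data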
# CHOP UPR activ: activators of apoptotic CHOP UPR arm, primary screen, cell-based, CHO-CHOP luciferase reporter, luminescence, uHTS; UPR activation; percent of tunicamycin response over DMSO baseline; activation, % at 10 µM; actives 0.34% (n = 330,000); AID 449763, 2010;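 active = at 10 µM dose, activation of 40% or more, normalized to positive control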
#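 Material: CHO-CHOP cells, stable luciferase reporter of PERK-eIF2a-CHOP signalling; quantity: 500 reporter cells seeded per well; buffer or medium: F12 medium containing 10% fetal bovine serum; compound: one dose, 10 µM in 0.5% DMSO; incubation: 6 h compound treatment, 37 °C; measured by: Steady-Glo luciferase luminescence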
# CHOP inh: inhibitors of CHOP promoter induction, primary screen, cell-based, unfolded protein response, luciferase reporter | CHO-K1 CHOP-promoter luciferase, tunicamycin-induced, 15-18 h | inhibition, % at 10 µM | actives 3.8% (n = 220,000) | AID 2732, 2010;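 active = compounds that reduced the stress-induced luciferase reporter signal by more than about 70% of percent inhibition, limit read from the data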
# XBP1 UPR activ: activators of adaptive XBP1 UPR arm, primary screen, cell-based, CHO-XBP1 luciferase reporter, luminescence, uHTS. IRE1-XBP1 UPR activation; percent of tunicamycin response, DMSO as zero. activation, % at 20 µM. actives 0.33% (n = 330,000). AID 463104, 2010;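 active = versus positive control, 20 µM dose yields 30% or more activation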
#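 Assay system: CHO-XBP1 luciferase reporter cells; Schedule: 6 h treatment, 37 °C; Detection: glow luminescence from Steady-Glo reagent; Benchmarks: high control tunicamycin 10 µg/mL final, low control DMSO vehicle only.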
# VLA-4 inh: inhibition in human VLA-4 binding assay, primary screen, VLA-4 allosteric modulator project, MLPCN library, flow cytometry, VLA-4 expressing cells | Integrin alpha-4 (Homo sapiens), P13612 | inhibition, % (about 7 µM as worked out from the volumes in the protocol) | actives 0.2% (n = 330,000) | ligand binding flow cytometry; in the data active = inhibition above about 50%
# Target sequence (P13612 whole entry, looked up): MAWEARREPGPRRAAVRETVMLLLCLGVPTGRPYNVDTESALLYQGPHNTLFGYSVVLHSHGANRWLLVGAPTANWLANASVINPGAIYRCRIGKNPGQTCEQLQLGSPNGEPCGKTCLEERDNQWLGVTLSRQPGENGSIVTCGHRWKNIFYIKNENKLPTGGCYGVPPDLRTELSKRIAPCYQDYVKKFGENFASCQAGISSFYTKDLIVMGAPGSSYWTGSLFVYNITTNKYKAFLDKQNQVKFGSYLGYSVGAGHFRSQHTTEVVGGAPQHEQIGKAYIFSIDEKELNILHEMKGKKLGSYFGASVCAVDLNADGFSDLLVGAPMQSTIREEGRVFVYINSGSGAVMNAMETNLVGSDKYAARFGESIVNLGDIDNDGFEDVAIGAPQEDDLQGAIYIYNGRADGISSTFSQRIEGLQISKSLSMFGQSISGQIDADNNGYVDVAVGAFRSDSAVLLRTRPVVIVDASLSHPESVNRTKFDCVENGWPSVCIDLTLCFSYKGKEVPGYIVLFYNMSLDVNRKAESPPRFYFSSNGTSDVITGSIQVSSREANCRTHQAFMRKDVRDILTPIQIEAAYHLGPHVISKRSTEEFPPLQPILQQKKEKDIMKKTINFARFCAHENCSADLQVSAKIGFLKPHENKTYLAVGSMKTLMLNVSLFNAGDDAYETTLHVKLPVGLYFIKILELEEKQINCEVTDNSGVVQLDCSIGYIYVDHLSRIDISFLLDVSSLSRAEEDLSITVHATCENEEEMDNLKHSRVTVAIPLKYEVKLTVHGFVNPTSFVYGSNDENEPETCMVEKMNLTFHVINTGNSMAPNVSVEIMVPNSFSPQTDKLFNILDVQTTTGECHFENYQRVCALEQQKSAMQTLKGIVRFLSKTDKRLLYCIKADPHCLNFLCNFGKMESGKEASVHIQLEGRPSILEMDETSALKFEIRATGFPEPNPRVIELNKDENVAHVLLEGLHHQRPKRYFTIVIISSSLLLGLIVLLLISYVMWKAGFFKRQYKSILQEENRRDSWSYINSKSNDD
# A number is an active result; – = inactive; · = not tested or not shown. The entries come from a sample that favours hits as a whole.
SMILES,Beta2AR agonist,CHOP UPR activ,CHOP inh,XBP1 UPR activ,VLA-4 inh
COc1ccccc1NC(=O)Nc1nc(CC(=O)Nc2cc(F)ccc2F)cs1,–,–,·,–,–
COc1ccc(OCC(=O)Nc2ccncc2)cc1,–,–,–,–,–
Cc1cccc(C)c1NC(=O)NC1(C(=O)N2CCCC2)CCCCC1,–,–,·,–,–
O=C(Nc1ccc(N2CCCC2)c(S(=O)(=O)Nc2cccc(C(F)(F)F)c2)c1)c1cccs1,–,–,90,–,–
O=C(NNc1nc(Nc2ccccc2)nc(N2CCOCC2)n1)Nc1ccc(Cl)cc1,–,–,95,–,–
CCOC(=O)c1cc(OC(=O)c2ccccc2OC)n(-c2ccccc2)n1,–,–,80,–,–
O=C(CCCSc1nc2ccccc2c(=O)[nH]1)c1ccc(F)cc1,–,–,79,–,–
Cc1ccc(C2(C)NC(=O)N(CC(=O)NNC(=O)c3ccccc3F)C2=O)cc1 (stereo unspecified),–,–,·,–,–
COc1ccc(C2C(C(=O)c3cccs3)=C(O)C(=O)N2CCN2CCOCC2)c(OC)c1 (stereo unspecified),–,–,·,–,–
CC(C)[C@H](NC(=O)c1ccc(Cl)cc1)C(=O)OCC(=O)N1CCN(c2ccccc2)CC1,–,–,·,–,–
O=c1cc(CN2CCN(c3cccc(Cl)c3)CC2)c2cc(O)c(-c3ccccc3)cc2o1,–,–,–,–,–
CCc1cc(OCCCCNCc2ccccc2)ccc1Cl,–,–,–,–,–
CN(CC(=O)Nc1cccc(F)c1)C(=O)c1cc([N+](=O)[O-])ccc1N1CCOCC1,–,–,·,–,–
CC12CCC(=O)N1C(C(=O)NNC(=O)c1ccc(F)cc1)CS2 (stereo unspecified),–,–,·,–,–
COc1ccc(-c2nn3c(-c4ccc(F)cc4)nnc3s2)cc1,–,–,82.5,–,–
Cc1cc(NC(=O)CSc2nc3cc(Cl)ccc3c(=O)n2C(C)C)no1,–,–,·,–,·
O=C(Nc1ccc([N+](=O)[O-])cc1)Nc1ccc(N2CCOCC2)c2nonc12,–,–,76,–,–
O=C(Nc1ccc(Br)cc1)c1cccc(OC(=S)N2CCOCC2)c1,77,–,·,–,–
O=C(NCc1ccccn1)NC12CC3CC(CC(C3)C1)C2,–,–,–,–,–
Cc1ccc(-c2nn(-c3ccccc3)cc2/C=N/n2c(-c3ccncc3)n[nH]c2=S)cc1,–,–,89.3,–,–
COC(=O)C1=C(C)C(c2ccc(OC)cc2OC)NC(=O)N1 (stereo unspecified),–,–,–,–,–
COc1cc2c(cc1NC(=O)CSc1nc3ccc(C)cc3[nH]1)oc1ccccc12,·,–,76.7,–,–
CCOC(=O)c1c(-c2cccs2)csc1NC(=O)CN1CCOCC1,–,–,72,–,–
O=C(/C=C/c1ccccc1)CCN1CCCCC1,44,·,·,·,·
CCCCN(C)CCNC(=O)c1cn(C)c(=O)c2c1c1ccccc1n2C,–,–,·,–,–
SMILES,Beta2AR agonist,CHOP UPR activ,CHOP inh,XBP1 UPR activ,VLA-4 inh
Cc1nc2ccc(C(C(F)(F)F)(C(F)(F)F)C(F)(F)F)cc2[nH]1,–,–,73,–,–
O=C(Nc1cccc(S(=O)(=O)N2CCOCC2)c1)c1cn(-c2ccccc2)nc1-c1ccc(F)cc1,–,–,72,–,–
Cc1c(C(=O)NC2=NCCS2)cccc1[N+](=O)[O-],–,–,·,–,–
Oc1ccc(C[C@H]2CNC(=S)N2CC2CCCN2C[C@H](Cc2ccccc2)N2C[C@H](Cc3ccc(O)cc3)N(CC3CCCCCC3)C2=S)cc1 (stereo partly specified),–,·,·,·,·
COc1ccc(CCNC(=O)c2ccc(Br)cc2)cc1,–,·,·,·,–
N#C/C(=C(/O)CN1CCCCC1)c1nc(-c2ccc(Cl)cc2)cs1,–,–,–,–,–
Cn1c(=O)c2c(nc(SCCCO)n2Cc2ccccc2Cl)n(C)c1=O,–,–,–,–,–
COc1cc(C(=O)Nc2cccc(-c3nc4cc(C)cc(C)c4o3)c2)cc(OC)c1OC,–,·,76,·,·
S=c1[nH]nc(-c2ccncc2)n1/N=C/C(Cl)=C\c1ccccc1,–,–,76.0,–,–
O=C(NCCCCc1ccccc1)c1ccc(F)cc1,–,–,·,–,–
